Laboratory results published in ChEMBL document CHEMBL1125678, “Quinazolineacetic acids and related analogues as aldose reductase inhibitors” (J Med Chem, 1991).

Tests used:
[1] = target: Aldo-keto reductase family 1 member B1 (Bos taurus) (UniProt P16116); assay: In vitro inhibition of aldose reductase in partially purified bovine lens preparation at a concentration of 10e -7M.
Outline: (§1)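 Enzyme from bovine lens, partially purified by the cited method with the final chromatographic step omitted. DL-Glyceraldehyde was the substrate. Test compounds were run in duplicate at 1×10⁻⁵, 1×10⁻⁶, 1×10⁻⁷ or 4×10⁻⁸ M. Values are % inhibition of enzymatic activity.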

[2] = target: Aldo-keto reductase family 1 member B1 (Bos taurus) (UniProt P16116); assay: In vitro inhibition of aldose reductase in partially purified bovine lens preparation at a concentration of 4*10e -8M.; outline: as §1
Rattus norvegicus [3] = assay: In vivo inhibition of galactitol accumulation in the sciatic nerve of rats fed 20% galactose for 4 day at 105 mg/kg/day dose; NS = No Significant inhibition of polyol accumulation; format: functional, organism-based
Outline: (§2)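 Male Sprague-Dawley rats (50–70 g) in groups of six were fed chow with 20% (w/w) galactose. Controls received 20% glucose instead. Test compound was mixed into the diet, and dose was calculated from actual food intake. Rats were killed by decapitation after 4 days. Result is % lowering of tissue galactitol versus galactose-fed controls, as the mean of six animals, compared by Dunnett's multiple comparison.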

Rattus norvegicus [4] = assay: In vivo inhibition of galactitol accumulation in the diaphragm of rats fed 20% galactose for 4 day at 105 mg/kg/day dose; NS = No Significant inhibition of polyol accumulation; format: functional, organism-based; outline: as §2
Rattus norvegicus [5] = assay: In vivo inhibition of galactitol accumulation in the diaphragm of rats fed 20% galactose for 4 day at 97 mg/kg/day dose; format: functional; outline: as §2
Rattus norvegicus [6] = assay: In vivo inhibition of galactitol accumulation in the sciatic nerve of rats fed 20% galactose for 4 day at 97 mg/kg/day dose; format: functional
Rattus norvegicus [7] = assay: In vivo inhibition of galactitol accumulation in the sciatic nerve of rats fed 20% galactose for 4 day at 95 mg/kg/day dose; NS= No Significant inhibition of polyol accumulation; format: functional, organism-based
Rattus norvegicus [8] = assay: In vivo inhibition of galactitol accumulation in the diaphragm of rats fed 20% galactose for 4 day at 103 mg/kg/day dose; format: functional; outline: as §2
Rattus norvegicus [9] = assay: In vivo inhibition of galactitol accumulation in the diaphragm of rats fed 20% galactose for 4 day at 90 mg/kg/day dose; format: functional; outline: as §2
Rattus norvegicus [10] = assay: In vivo inhibition of galactitol accumulation in the diaphragm of rats fed 20% galactose for 4 day at 100 mg/kg/day dose; format: functional; outline: as §2
Rattus norvegicus [11] = assay: In vivo inhibition of galactitol accumulation in the sciatic nerve of rats fed 20% galactose for 4 day at 100 mg/kg/day dose; NS = No Significant inhibition of polyol accumulation; format: functional, organism-based; outline: as §2
Rattus norvegicus [12] = assay: In vivo inhibition of galactitol accumulation in the diaphragm of rats fed 20% galactose for 4 day at 79 mg/kg/day dose; NS = No Significant inhibition of polyol accumulation; format: functional, organism-based; outline: as §2
[13] = target: Aldo-keto reductase family 1 member B1 (Bos taurus) (UniProt P16116); assay: in vitro inhibition of Aldose reductase in partially purified bovine lens preparation at a concentration of 10e-6 M.
[14] = target: Aldo-keto reductase family 1 member B1 (Bos taurus) (UniProt P16116); assay: In vitro inhibition of Aldose reductase in partially purified bovine lens preparation at a concentration of 10e -7M.; outline: as §1
Rattus norvegicus [15] = assay: In vivo inhibition of galactitol accumulation in the sciatic nerve of rats fed 20% galactose for 4 day at 79 mg/kg/day dose; NS = No Significant inhibition of polyol accumulation; format: functional, organism-based; outline: as §2
Rattus norvegicus [16] = assay: In vivo inhibition of galactitol accumulation in the sciatic nerve of rats fed 20% galactose for 4 day at 101 mg/kg/day dose; format: functional; outline: as §2
Rattus norvegicus [17] = assay: In vivo inhibition of galactitol accumulation in the diaphragm of rats fed 20% galactose for 4 day at 101 mg/kg/day dose; format: functional; outline: as §2
Rattus norvegicus [18] = assay: In vivo inhibition of galactitol accumulation in the diaphragm of rats fed 20% galactose for 4 day at 81 mg/kg/day dose; format: functional; outline: as §2
Rattus norvegicus [19] = assay: In vivo inhibition of galactitol accumulation in the diaphragm of rats fed 20% galactose for 4 day at 115 mg/kg/day dose; format: functional; outline: as §2
Rattus norvegicus [20] = assay: In vivo inhibition of galactitol accumulation in the sciatic nerve of rats fed 20% galactose for 4 day at 115 mg/kg/day dose; format: functional; outline: as §2
[21] = target: Aldo-keto reductase family 1 member B1 (Bos taurus) (UniProt P16116); assay: in vitro inhibition of aldose reductase in partially purified bovine lens preparation at a concentration of 10e -5M.
Rattus norvegicus [22] = assay: In vivo inhibition of galactitol accumulation in the diaphragm of rats fed 20% galactose for 4 day at 90 mg/kg/day dose; NS = No Significant inhibition of polyol accumulation; format: functional, organism-based; outline: as §2
Rattus norvegicus [23] = assay: In vivo inhibition of galactitol accumulation in the sciatic nerve of rats fed 20% galactose for 4 day at 90 mg/kg/day dose; NS = No Significant inhibition of polyol accumulation; format: functional, organism-based; outline: as §2
Rattus norvegicus [24] = assay: In vivo inhibition of galactitol accumulation in the sciatic nerve of rats fed 20% galactose for 4 day at 102 mg/kg/day dose; format: functional; outline: as §2
Rattus norvegicus [25] = assay: In vivo inhibition of galactitol accumulation in the diaphragm of rats fed 20% galactose for 4 day at 102 mg/kg/day dose; format: functional; outline: as §2
Rattus norvegicus [26] = assay: In vivo inhibition of galactitol accumulation in the sciatic nerve of rats fed 20% galactose for 4 day at 91 mg/kg/day dose; format: functional; outline: as §2
Rattus norvegicus [27] = assay: In vivo inhibition of galactitol accumulation in the diaphragm of rats fed 20% galactose for 4 day at 91 mg/kg/day dose; format: functional; outline: as §2
Rattus norvegicus [28] = assay: In vivo inhibition of galactitol accumulation in the diaphragm of rats fed 20% galactose for 4 day at 109 mg/kg/day dose; format: functional; outline: as §2
Rattus norvegicus [29] = assay: In vivo inhibition of galactitol accumulation in the sciatic nerve of rats fed 20% galactose for 4 day at 92 mg/kg/day dose; format: functional
Rattus norvegicus [30] = assay: In vivo inhibition of galactitol accumulation in the diaphragm of rats fed 20% galactose for 4 day at 92 mg/kg/day dose; format: functional; outline: as §2
Rattus norvegicus [31] = assay: in vivo inhibition of galactitol accumulation in the sciatic nerve of rats fed 20% galactose for 4 day; details: 96 h
Rattus norvegicus [32] = assay: In vivo inhibition of galactitol accumulation in the sciatic nerve of rats fed 20% galactose for 4 day at 88 mg/kg/day dose; NS = No Significant inhibition of polyol accumulation; format: functional, organism-based; outline: as §2
Rattus norvegicus [33] = assay: In vivo inhibition of galactitol accumulation in the diaphragm of rats fed 20% galactose for 4 day at 88 mg/kg/day dose; format: functional, organism-based; outline: as §2

`O=C(O)Cn1c(=O)c2sccc2n(Cc2ccc(Br)cc2F)c1=O` was tested, and the inhibition [1] was 68%, the inhibition [2] was 43% and the Lowering (Rattus norvegicus [3]) was “Not significant”. The Lowering (Rattus norvegicus [4]) was “Not significant”.
`O=C(O)Cn1c(=O)c2cc(I)ccc2n(Cc2ccc(Br)cc2F)c1=O` showed an inhibition [1] of 83%, an inhibition [2] of 64% and a Lowering (Rattus norvegicus [5]) of 83%. For the same molecule, the Lowering (Rattus norvegicus [6]) was 64%.
With `O=C(O)Cn1c(=O)c2ccc(F)cc2n(Cc2ccc(Br)cc2F)c1=O` the inhibition [1] was 74%, the inhibition [2] was 53% and the Lowering (Rattus norvegicus [7]) was “Not significant”. It also gave a Lowering (Rattus norvegicus [8]) of 63%.
`O=C(O)CN1CN(Cc2ccc(Br)cc2F)c2ccc(Cl)cc2C1=O` was tested, and the inhibition [1] was 51%, the inhibition [2] was 23% and the Lowering (Rattus norvegicus [7]) was “Not significant”. It also gave a Lowering (Rattus norvegicus [9]) of 38%.
`O=C(O)Cn1c(=O)c2c3c(sc2n(Cc2ccc(Cl)c(Cl)c2)c1=O)CCCC3` was tested, and the inhibition [1] was 86%, the inhibition [2] was 63% and the Lowering (Rattus norvegicus [10]) was 19%. For the same molecule, the Lowering (Rattus norvegicus [11]) was “Not significant”.
With `Cc1nc2cc3ccccc3cc2c(=O)n1CC(=O)O` the Lowering (Rattus norvegicus [12]) was “Not significant”, the inhibition [13] was 76% and the inhibition [14] was 28%. For the same molecule, the Lowering (Rattus norvegicus [15]) was “Not significant”.
With `O=C(O)Cn1c(=O)n(Cc2ccc(Cl)c(Cl)c2)c(=O)c2cc(Cl)ccc21` the inhibition [1] was 88%, the inhibition [2] was 64% and the Lowering (Rattus norvegicus [16]) was 38%. It also gave a Lowering (Rattus norvegicus [17]) of 68%.
With `O=C(O)CN1Cc2ccccc2N(Cc2ccc(Cl)c(Cl)c2)C1=O` the inhibition [1] was 68%, the inhibition [2] was 41% and the Lowering (Rattus norvegicus [7]) was “Not significant”. The Lowering (Rattus norvegicus [18]) was 38%.
`O=C(O)Cn1c(=O)c2ccccc2n(Cc2ccc(Br)cc2F)c1=O` was tested, and the inhibition [1] was 71%, the inhibition [2] was 34% and the Lowering (Rattus norvegicus [19]) was 58%. For the same molecule, the Lowering (Rattus norvegicus [20]) was 54%.
For `CC(C)c1nc2ccc(Br)cc2c(=O)n1CC(=O)O`, the inhibition [21] was 40%, the Lowering (Rattus norvegicus [22]) was “Not significant” and the Lowering (Rattus norvegicus [23]) was “Not significant”.
In the case of `Cc1ccc2c(c1)c(=O)n(CC(=O)O)c(=O)n2Cc1ccc(Cl)c(Cl)c1`, the inhibition [1] is reported as 80%, the inhibition [2] is reported as 40% and the Lowering (Rattus norvegicus [24]) is reported as 65%. It also gave a Lowering (Rattus norvegicus [25]) of 76%.
`O=C(O)Cn1c(=O)c2cc(Cl)ccc2n(Cc2ccc(Br)cc2F)c1=O` showed an inhibition [1] of 80%, an inhibition [2] of 51% and a Lowering (Rattus norvegicus [26]) of 47%. The Lowering (Rattus norvegicus [27]) was 78%.
`O=C(O)CN1C(=O)N(Cc2ccc(Cl)c(Cl)c2)Cc2ccccc21` was tested, and the inhibition [1] was 53%, the inhibition [2] was 31% and the Lowering (Rattus norvegicus [7]) was “Not significant”. For the same molecule, the Lowering (Rattus norvegicus [28]) was 30%.
`O=C(O)Cn1c(=O)c2cc(Br)ccc2n(Cc2ccc(Cl)c(Cl)c2)c1=O` showed an inhibition [1] of 83%, a Lowering (Rattus norvegicus [29]) of 62% and an inhibition [2] of 47%. The Lowering (Rattus norvegicus [30]) was 78%.
In the case of `COc1ccc2c(C(=S)N(C)CC(=O)O)cccc2c1C(F)(F)F` [TOLRESTAT], the ED50 (Rattus norvegicus [31]) is reported as 6.4 mg/kg/day.
In the case of `Cc1sc2c(c1C)c(=O)n(CC(=O)O)c(=O)n2Cc1ccc(Cl)c(Cl)c1`, the inhibition [1] is reported as 79%, the inhibition [2] is reported as 51% and the Lowering (Rattus norvegicus [32]) is reported as “Not significant”. For the same molecule, the Lowering (Rattus norvegicus [33]) was “Not significant”.
